Experimental data from different studies.
Target: Broad substrate specificity ATP-binding cassette transporter ABCG2 (ABCG2, Homo sapiens, UniProt Q9UNQ0)
One construct used (Q9UNQ0 1-655): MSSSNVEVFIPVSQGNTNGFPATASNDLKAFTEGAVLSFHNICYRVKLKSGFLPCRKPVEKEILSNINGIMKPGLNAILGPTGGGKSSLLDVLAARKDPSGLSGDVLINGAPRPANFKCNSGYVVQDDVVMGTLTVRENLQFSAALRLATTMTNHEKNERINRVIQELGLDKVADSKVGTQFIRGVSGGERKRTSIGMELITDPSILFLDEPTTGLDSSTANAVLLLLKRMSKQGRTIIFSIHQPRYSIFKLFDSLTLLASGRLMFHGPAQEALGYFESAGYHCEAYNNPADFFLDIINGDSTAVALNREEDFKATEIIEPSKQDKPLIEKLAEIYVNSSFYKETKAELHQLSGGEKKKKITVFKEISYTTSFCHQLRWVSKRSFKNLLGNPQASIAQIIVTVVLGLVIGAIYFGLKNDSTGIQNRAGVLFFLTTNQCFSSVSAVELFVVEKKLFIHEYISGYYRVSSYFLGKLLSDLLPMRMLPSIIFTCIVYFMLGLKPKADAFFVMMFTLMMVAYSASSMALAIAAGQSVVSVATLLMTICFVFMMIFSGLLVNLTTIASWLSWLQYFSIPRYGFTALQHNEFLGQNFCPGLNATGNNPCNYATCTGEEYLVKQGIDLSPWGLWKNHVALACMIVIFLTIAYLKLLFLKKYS

CC(C)[C@H]1Cn2ncc(-c3ccc(C(=O)N4CCCc5ccccc54)cc3)c2CN1C(=O)Cc1ccccc1  Papp B→A (dog, MDCK-MDR1): 11.9 ×10⁻⁶ cm/s
CN(CCC(=O)O)C(=O)c1ccc2c(c1)CC[C@@H]1[C@@H]2CC[C@]2(C)C(c3cncc(F)c3)=CC[C@@H]12  IC50 (transporter uptake, inhibitor): 7.6 µM
C=C[C@@H]1C[C@]1(NC(=O)[C@@H]1C[C@@H]2CN1C(=O)[C@H](C(C)(C)C)NC(=O)O[C@@H]1C[C@H]1CCCCCc1nc3ccc(OC)cc3nc1O2)C(=O)NS(=O)(=O)C1CC1  Ki (transporter uptake, inhibitor; cell membranes): 4 µM
C/C(O)=C(\C#N)C(=O)Nc1ccc(C(F)(F)F)cc1  Papp A→B (Caco-2; 1 µM, 2 h, pH 7.4): 5.51 ×10⁻⁶ cm/s
O=C(O)CSc1nnc(Br)n1-c1ccc(C2CC2)c2ccccc12  inhibition (transporter uptake, inhibitor; Caco-2; 3 µM, 2 h): 18%
C[C@@H](C(=O)N1Cc2c(-c3ccc(C(=O)N4CCCc5ccccc54)cc3)cnn2C[C@@H]1C)c1ccccc1  Papp B→A (dog, MDCK-MDR1): 13.3 ×10⁻⁶ cm/s
N#C/C(=C/c1cc(Cl)cc(Cl)c1)c1cccnc1  inhibition (ligand displacement; 10 µM): ~55%
CC(=O)c1cc(C(=O)N[C@@H](C)Cn2ccc(-c3ccc(C#N)c(Cl)c3)n2)[nH]n1  Ki (transporter uptake, inhibitor; cell membranes): 0.56 µM
CN(C(=O)n1cnc(-c2ccc[n+]([O-])c2)c1)C1CCCCC1  inhibition (transporter uptake, inhibitor; MDCK-II; 10 µg/mL): 13%
O=c1cc(-c2ccccc2)oc2cc(O)cc(O)c12  inhibition (transporter uptake, inhibitor; Caco-2; 100 µM, 2 h): 92%
